The source of these data is ChEMBL document CHEMBL1138216, “Design and synthesis of novel derivatives of the muscarinic agonist tetra(ethylene glycol)(3-methoxy-1,2,5-thiadiazol-4-yl) [3-(1-methyl-1,2,5,6-tetrahydropyrid-3-yl)-1,2,5-thiadiazol-4-yl] ether (CDD-0304): effects of structural modifications on the binding and activity at muscarinic receptor …” (J Med Chem, 2006).

Numbering of substitutions follows the chain as printed. Active and inactive are the calls of the source. No cut-off for these calls is given here.

A word on the Ki: it is the dissociation constant of the complex between target and ligand, obtained from inhibition or displacement. Higher therefore signals weaker binding. What is called EC50 is the concentration giving half of the maximal effect.

The target in assay [1] is T1, Muscarinic acetylcholine receptor M1 (Homo sapiens) (UniProt P11229).
T1 sequence (whole entry): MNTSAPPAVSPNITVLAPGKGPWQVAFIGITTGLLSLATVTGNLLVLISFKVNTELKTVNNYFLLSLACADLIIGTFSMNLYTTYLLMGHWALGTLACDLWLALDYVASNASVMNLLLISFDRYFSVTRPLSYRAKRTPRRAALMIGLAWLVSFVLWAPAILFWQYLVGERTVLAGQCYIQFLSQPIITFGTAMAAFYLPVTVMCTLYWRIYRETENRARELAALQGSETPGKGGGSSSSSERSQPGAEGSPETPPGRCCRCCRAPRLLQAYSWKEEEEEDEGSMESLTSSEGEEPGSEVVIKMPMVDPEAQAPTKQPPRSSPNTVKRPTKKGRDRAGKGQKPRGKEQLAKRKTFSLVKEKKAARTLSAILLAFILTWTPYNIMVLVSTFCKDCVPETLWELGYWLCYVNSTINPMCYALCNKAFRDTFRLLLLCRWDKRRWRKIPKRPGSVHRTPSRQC
The experiment in a line: Agonist activity at human M1 receptor expressed in A9 L cells assessed as stimulation of phosphoinositide hydrolysis relative to carbachol. It counts as functional, cell-based. To be noted: L929. In outline: (§1)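 A9 L cells stably expressing the receptor, seeded 24 h, labelled overnight with 10 µCi/mL [3H]inositol in inositol-free DMEM; ligands in HBSS with 10 mM LiCl, 20 mM HEPES, 37 °C, 1 h; formic acid extraction, inositol phosphates counted by SPA beads.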

In assay [2] the target is T2, Muscarinic acetylcholine receptor M1/M5 chimeric protein (Homo sapiens, UniProt P08912+P11229).
T2 sequence (P11229 whole entry): T1 sequence (whole entry)
T2 sequence (P08912 whole entry): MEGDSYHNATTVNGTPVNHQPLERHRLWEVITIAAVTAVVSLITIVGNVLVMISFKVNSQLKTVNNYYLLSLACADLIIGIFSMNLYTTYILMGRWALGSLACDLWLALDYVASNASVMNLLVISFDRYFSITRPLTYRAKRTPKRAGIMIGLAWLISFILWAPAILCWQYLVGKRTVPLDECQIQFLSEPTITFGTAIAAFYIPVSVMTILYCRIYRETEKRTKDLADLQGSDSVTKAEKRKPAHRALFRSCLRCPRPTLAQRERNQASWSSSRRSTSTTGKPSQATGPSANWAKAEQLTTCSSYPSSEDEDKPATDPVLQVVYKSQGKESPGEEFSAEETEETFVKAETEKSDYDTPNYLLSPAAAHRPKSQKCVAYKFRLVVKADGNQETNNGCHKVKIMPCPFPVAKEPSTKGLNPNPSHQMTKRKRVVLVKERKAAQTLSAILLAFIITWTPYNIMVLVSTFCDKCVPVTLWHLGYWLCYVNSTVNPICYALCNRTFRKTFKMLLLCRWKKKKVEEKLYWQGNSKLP
The experiment in a line: Inhibition of [3H](R)-QNB binding to human M1/M5(o2) chimeric receptor expressed in A9 L cells. Type of assay: cell-based, A9L.

Assay [3] deals with Muscarinic acetylcholine receptor M1 (Homo sapiens, UniProt P11229, E170K). It counts as functional, cell-based, L929.
The target of assay [4] is T3, Muscarinic acetylcholine receptor M1/M5 chimeric protein (Homo sapiens) (UniProt P11229+P08912). The assay can be described thus: Agonist activity at human M1/M5(o2o3) chimeric receptor expressed in A9 L cells assessed as stimulation of phosphoinositide hydrolysis relative to carbachol. Type of assay: functional, cell-based. The following applies: L929. In outline:
as §1

For assay [5], the target named is Muscarinic acetylcholine receptor M1 (Homo sapiens, UniProt P11229, T192A). The assay can be described thus: Inhibition of [3H](R)-QNB binding to human M1 receptor Thr192Ala mutant expressed in A9 L cells. It counts as cell-based, A9L.
For assay [6], the system named is T4, Muscarinic acetylcholine receptor M1 (Homo sapiens), P11229 [E170K].
T4 sequence (whole entry): T1 sequence (whole entry) with E170K
The assay can be described thus: Agonist activity at human M1 receptor E170K mutant expressed in A9 L cells assessed as stimulation of phosphoinositide hydrolysis relative to carbachol. It counts as functional, cell-based. The following applies: L929. The method, boiled down:
as §1

Assay [7] concerns the target T2, Muscarinic acetylcholine receptor M1/M5 chimeric protein. The assay can be described thus: Inhibition of [3H](R)-QNB binding to human M1/M5(o3) chimeric receptor expressed in A9 L cells. Type of assay: cell-based, A9L.
Assay [8] concerns the target T3, Muscarinic acetylcholine receptor M1/M5 chimeric protein (Homo sapiens). The assay can be described thus: Agonist activity at human M1/M5(o3) chimeric receptor expressed in A9 L cells assessed as stimulation of phosphoinositide hydrolysis relative to carbachol. It counts as functional, cell-based. To be noted: L929. The method, boiled down:
as §1

For assay [9], the target named is Muscarinic acetylcholine receptor M1 (Homo sapiens, UniProt P11229, Q185E). Type of assay: functional, cell-based, L929.
In assay [10] the target is T5, Muscarinic acetylcholine receptor M5 (Homo sapiens) (UniProt P08912).
T5 sequence (whole entry): T2 sequence (P08912 whole entry)
The experiment in a line: Agonist activity at human M5 receptor expressed in A9 L cells assessed as stimulation of phosphoinositide hydrolysis relative to carbachol. The following applies: L929. Type of assay: functional, cell-based. The method, boiled down: as §1

Assay [11] has as its target T2, Muscarinic acetylcholine receptor M1/M5 chimeric protein. The experiment in a line: Agonist activity at human M1/M5(o2) chimeric receptor expressed in A9 L cells assessed as stimulation of phosphoinositide hydrolysis. It counts as functional, cell-based, L929.
Assay [12] deals with T3, Muscarinic acetylcholine receptor M1/M5 chimeric protein (Homo sapiens). The experiment in a line: Agonist activity at human M1/M5(o2) chimeric receptor expressed in A9 L cells assessed as stimulation of phosphoinositide hydrolysis relative to carbachol. Type of assay: functional, cell-based. The following applies: L929. The method, boiled down:
as §1

Assay [13] concerns the target T2, Muscarinic acetylcholine receptor M1/M5 chimeric protein. The assay can be described thus: Agonist activity at human M1/M5(o3) chimeric receptor expressed in A9 L cells assessed as stimulation of phosphoinositide hydrolysis. Type of assay: functional, cell-based, L929.
Assay [14] deals with T6, Muscarinic acetylcholine receptor M1 (Homo sapiens), P11229 [Q185E].
T6 sequence (whole entry): T1 sequence (whole entry) with Q185E
The assay can be described thus: Agonist activity at human M1 receptor Q185E mutant expressed in A9 L cells assessed as stimulation of phosphoinositide hydrolysis relative to carbachol. It counts as functional, cell-based. The following applies: L929. In outline:
as §1

Assay [15] deals with T2, Muscarinic acetylcholine receptor M1/M5 chimeric protein. The assay can be described thus: Inhibition of [3H](R)-QNB binding to human M1/M5(o2o3) chimeric receptor expressed in A9 L cells. Type of assay: cell-based, A9L.

Chain of Muscarinic acetylcholine receptor M1 (Homo sapiens, UniProt P11229, E170K) (P11229 whole entry E170K): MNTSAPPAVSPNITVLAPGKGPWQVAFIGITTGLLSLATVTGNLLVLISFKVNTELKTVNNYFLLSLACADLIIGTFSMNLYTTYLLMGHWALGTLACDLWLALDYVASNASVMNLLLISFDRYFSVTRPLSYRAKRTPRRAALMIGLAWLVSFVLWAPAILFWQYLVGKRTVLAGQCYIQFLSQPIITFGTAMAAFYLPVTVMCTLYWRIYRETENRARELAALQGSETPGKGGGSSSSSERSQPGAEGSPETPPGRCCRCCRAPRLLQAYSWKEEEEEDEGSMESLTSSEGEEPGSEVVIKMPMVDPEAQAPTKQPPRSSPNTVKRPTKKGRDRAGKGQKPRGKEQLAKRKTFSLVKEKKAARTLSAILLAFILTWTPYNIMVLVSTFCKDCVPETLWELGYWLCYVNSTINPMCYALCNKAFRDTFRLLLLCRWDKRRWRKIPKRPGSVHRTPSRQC
Chain of Muscarinic acetylcholine receptor M1 (Homo sapiens, UniProt P11229, Q185E) (P11229 whole entry Q185E): as the sequence (P11229 whole entry E170K) above, with K170E, Q185E counted along it
Chain of Muscarinic acetylcholine receptor M1 (Homo sapiens, UniProt P11229, T192A) (P11229 whole entry T192A): as the sequence (P11229 whole entry E170K) above, with K170E, T192A counted along it

As to `CN1CCC=C(c2nsnc2OCCOCCOCCOCCOc2nsnc2C2=CCCN(C)C2)C1`, the Smax was found to be 69% in assay [1]; 2% in assay [4]; 66% in assay [6]; 23% in [8]; 34% in [12]; 50% in [14]. The Ki was 39.8 nM in [2], 100 nM in [5], 20 nM in [7] and 100 nM in assay [15]. Also, the EC50 is 10 nM in assay [3], 50.1 nM in assay [9], 79.4 nM in assay [11] and 631 nM in [13]. In assay [10], the outcome was inactive.
